ChEMBL document CHEMBL1145490, “Beta-lactam resistance in Haemophilus parasuis Is mediated by plasmid pB1000 bearing blaROB-1” (2007)
In brackets after ≈: the same amount, converted by molar mass.

Assays:
Format in all cases: functional
Escherichia coli [1] = experiment: Antimicrobial activity against Escherichia coli pB1000 expressing ROB1 beta lactamase
Haemophilus parasuis [2] = experiment: Antimicrobial activity against Haemophilus parasuis BB 1025; settings: Glaesserella parasuis
Procedure, shortened: (§1)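 H. parasuis isolates grown on chocolate agar and in Haemophilus test medium broth at 37°C under microaerophilic conditions (5% CO2). Susceptibility was profiled by disk diffusion and broth microdilution in Haemophilus test medium for fastidious bacteria, following a previously described method.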

Haemophilus parasuis [3] = experiment: Antimicrobial activity against Haemophilus parasuis BB 1021; settings: Glaesserella parasuis; procedure, shortened: as §1
Haemophilus parasuis [4] = experiment: Antimicrobial activity against Haemophilus parasuis BB 1022; settings: Glaesserella parasuis; procedure, shortened: as §1
Haemophilus parasuis [5] = experiment: Antimicrobial activity against Haemophilus parasuis BB 1023; settings: Glaesserella parasuis; procedure, shortened: as §1
Haemophilus parasuis [6] = experiment: Antimicrobial activity against Haemophilus parasuis BB 1026; settings: Glaesserella parasuis; procedure, shortened: as §1
Haemophilus parasuis [7] = experiment: Antimicrobial activity against Haemophilus parasuis BB 1024; settings: Glaesserella parasuis; procedure, shortened: as §1
Haemophilus parasuis [8] = experiment: Antimicrobial activity against Haemophilus parasuis BB 1020; settings: Glaesserella parasuis; procedure, shortened: as §1
Haemophilus parasuis [9] = experiment: Antimicrobial activity against Haemophilus parasuis BB 1019; settings: Glaesserella parasuis; procedure, shortened: as §1
Escherichia coli [10] = experiment: Antimicrobial activity against Escherichia coli
Haemophilus parasuis [11] = experiment: Antimicrobial activity against Haemophilus parasuis BB 1018; settings: Glaesserella parasuis; procedure, shortened: as §1
Haemophilus parasuis [12] = experiment: Antimicrobial activity against Haemophilus parasuis ATCC 19417; settings: Glaesserella parasuis; procedure, shortened: as §1

Row | SMILES | MIC (Escherichia coli [1]) | MIC (Haemophilus parasuis [2]) | MIC (Haemophilus parasuis [3]) | MIC (Haemophilus parasuis [4]) | MIC (Haemophilus parasuis [5]) | MIC (Haemophilus parasuis [6]) | MIC (Haemophilus parasuis [7]) | MIC (Haemophilus parasuis [8]) | MIC (Haemophilus parasuis [9]) | MIC (Escherichia coli [10]) | MIC (Haemophilus parasuis [11]) | MIC (Haemophilus parasuis [12])
1 | CC1(C)S[C@@H]2[C@H](NC(=O)[C@H](N)c3ccc(O)cc3)C(=O)N2[C@H]1C(=O)O [AMOXICILLIN] | > 256 µg/mL | > 256 µg/mL | > 256 µg/mL | > 256 µg/mL | > 256 µg/mL | ≤ 2 µg/mL | > 256 µg/mL | > 256 µg/mL | > 256 µg/mL | 4 µg/mL (≈ 10.9 µM) | > 256 µg/mL | ≤ 2 µg/mL
2 | N[C@@H](C(=O)N[C@@H]1C(=O)N2C(C(=O)O)=C(Cl)CS[C@H]12)c1ccccc1 [CEFACLOR ANHYDROUS] | 128 µg/mL (≈ 348 µM) | > 16 µg/mL | > 16 µg/mL | > 16 µg/mL | > 16 µg/mL | ≤ 1 µg/mL | > 16 µg/mL | > 16 µg/mL | > 16 µg/mL | 8 µg/mL (≈ 21.8 µM) | > 16 µg/mL | ≤ 1 µg/mL
3 | CO/N=C(\C(=O)N[C@@H]1C(=O)N2C(C(=O)O)=C(COC(C)=O)CS[C@H]12)c1csc(N)n1 [CEFOTAXIME] | 0.06 µg/mL (≈ 0.132 µM) | 0.06 µg/mL (≈ 0.132 µM) | 0.06 µg/mL (≈ 0.132 µM) | 0.06 µg/mL (≈ 0.132 µM) | 0.12 µg/mL (≈ 0.263 µM) | ≤ 0.03 µg/mL | 0.06 µg/mL (≈ 0.132 µM) | ≤ 0.03 µg/mL | 0.06 µg/mL (≈ 0.132 µM) | 0.06 µg/mL (≈ 0.132 µM) | 0.06 µg/mL (≈ 0.132 µM) | ≤ 0.03 µg/mL
4 | Cc1onc(-c2ccccc2)c1C(=O)N[C@@H]1C(=O)N2[C@@H]1SC(C)(C)[C@@H]2C(=O)O [OXACILLIN] | > 4 µg/mL | ≤ 0.25 µg/mL | ≤ 0.25 µg/mL | ≤ 0.25 µg/mL | ≤ 0.25 µg/mL | ≤ 0.25 µg/mL | ≤ 0.25 µg/mL | ≤ 0.25 µg/mL | ≤ 0.25 µg/mL | > 4 µg/mL | ≤ 0.25 µg/mL | ≤ 0.25 µg/mL
